Consider 23 compounds from ChEMBL document CHEMBL4354821, “Benzisothiazolinone Derivatives as Potent Allosteric Monoacylglycerol Lipase Inhibitors That Functionally Mimic Sulfenylation of Regulatory Cysteines” (J Med Chem, 2020).

Activity calls are given as the source filed them. The calls are words filed in the database; no cut-off is given here.

The test system of data set [1] is N2a. Nature of the data set: Protection against H2O2-induced toxicity in mouse Neuro2a cells assessed as reduction in LDH release at 1 uM preincubated for 30 mins followed by H2O2 challenge and measured after 24 hrs. Type of data set: functional, cell-based. A digest of the protocol:
(§1)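 Neuro-2a cells seeded 5×10^3/well, after 24 h pretreated with agents 30 min, then H2O2 300 µM for 24 h; LDH release into medium measured by absorbance with cytotoxicity detection kit; mean ± SEM; t test or one-way ANOVA with Dunnett's.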

Data set [2] deals with N2a. As to the kind of experiment: Protection against H2O2-induced toxicity in mouse Neuro2a cells assessed as reduction in LDH release at 1 uM preincubated for 30 mins followed by H2O2 challenge and measured after 24 hrs in presence of CB1 receptor antagonist rimonabant. Type of data set: functional, cell-based. In a few lines: as §1
A general note: LDH leaks from cells whose membrane has failed.

In data set [3] the target is T1, Monoglyceride lipase (Rattus norvegicus, UniProt Q8R431).
T1 sequence (Q8R431 whole entry): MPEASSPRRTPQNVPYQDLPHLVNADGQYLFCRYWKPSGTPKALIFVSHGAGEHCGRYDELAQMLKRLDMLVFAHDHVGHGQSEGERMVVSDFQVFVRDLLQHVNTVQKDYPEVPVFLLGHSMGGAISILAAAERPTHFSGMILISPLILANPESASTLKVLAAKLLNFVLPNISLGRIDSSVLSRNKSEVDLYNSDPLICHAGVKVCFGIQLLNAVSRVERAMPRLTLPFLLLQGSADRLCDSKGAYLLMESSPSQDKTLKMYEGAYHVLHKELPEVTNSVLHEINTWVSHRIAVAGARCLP
As to the kind of experiment: Inhibition of recombinant rat MGL expressed in human HeLa cells using 2-oleoylglycerol as substrate preincubated for 10 mins followed by substrate addition and measured after 10 mins by LC-MS analysis. Type of data set: cell-based.

The nature of data set [4]: Drug metabolism in pH 7.4 phosphate buffered saline assessed as N-(2-phenylethyl)-2-[[2-(2-phenylethylcarbamoyl)phenyl]disulfanyl]benzamide formation at 100 uM measured after 60 mins in presence of N-(2-phenylethyl)-2-sulfanyl-benzamide by HR-MS analysis. In a few lines:
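Compound 100 μM final (from 10 mM DMSO stock, 1% DMSO) with GSH 200 μM final in 10 mM PBS pH 7.4 at 37 °C; species quantified at t = 60 min by LC/UV (210/254 nm) and HR-MS (Orbitrap, ESI); mean ± SEM, n = 3-4.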

Data set [5] is described as follows: Glutathione reactivity in pH 7.4 phosphate buffered saline assessed as GSH-adduct formation by measuring GSH level at 100 uM measured after 60 mins by HR-MS analysis. Type of data set: ADME. The following applies: buffer, pH 7.4, 1 h. In a few lines: (§2)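 BTZ 100 µM final (from 10 mM DMSO stock, 1% DMSO final) with GSH 200 µM final in 10 mM PBS pH 7.4 at 37.0 °C; sampled at 60 min (steady state). GSH, GSSG and BTZ quantified by LC/UV (210 nm for GSH/GSSG, 254 nm for BTZ) against PBS standard curves; products identified by HR-MS (Orbitrap). Mean ± SEM, n = 3-4.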

A short description of data set [6]: Glutathione reactivity in pH 7.4 phosphate buffered saline assessed as GSH-adduct formation by measuring oxidized GSH level at 100 uM measured after 60 mins by HR-MS analysis. Type of data set: ADME. Conditions: buffer, pH 7.4, 1 h. A digest of the protocol:
as §2

A short description of data set [7]: Glutathione reactivity in pH 7.4 phosphate buffered saline assessed as GSH-adduct formation by measuring parent compound level at 100 uM measured after 60 mins by HR-MS analysis. Type of data set: ADME. Conditions: buffer, pH 7.4, 1 h, BLD = below limit of detection. In a few lines:
as §2

The nature of data set [8]: Tmax in C57BL6 mouse plasma at 10 mg/kg, ip by LC-MS/MS analysis. Type of data set: ADME, organism-based. In a few lines:
(§3)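 Adult male C57/BL6 mice, n=4 per group, single 10 mg/kg i.p. dose, saline vehicle. Plasma and brain collected at set times after injection. Brains homogenized in acetonitrile with 0.1% formic acid and passed through lipid-removal cartridges. Compound quantified by LC-MS/MS on C18 with formic acid water/methanol step gradient; LOQ 0.1 ng/mL, linear 0.1-100.0 ng/mL.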

The nature of data set [9]: Tmax in C57BL6 mouse brain at 10 mg/kg, ip by LC-MS/MS analysis. Type of data set: ADME, organism-based. A digest of the protocol:
as §3

A short description of data set [10]: Ratio of drug level in brain to plasma of C57BL6 mouse at 10 mg/kg, ip by LC-MS/MS analysis. Type of data set: ADME, organism-based. In a few lines: as §3
A further data set relates to Mus musculus. Nature of the data set: In vivo inhibition of MGL in C57BL6 mouse assessed as increase in 2-AG level at 10 mg/kg, ip measured after 2 hrs by LC-MS/MS analysis. Type of data set: functional, organism-based. In a few lines: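 Adult male C57/BL6 mice, n=4 per group, single 10 mg/kg i.p. dose, saline vehicle; brains collected 2 h post-injection; lipids extracted from homogenate and 2-AG measured by LC-MS (triple quadrupole, ESI positive, isocratic C18); two-tailed t test or ANOVA with Dunnett's.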

Data set [11] deals with Monoglyceride lipase (Rattus norvegicus, UniProt Q8R431, C201A). Nature of the data set: Inhibition of recombinant rat MGL C201A mutant expressed in human HeLa cells using 2-oleoylglycerol as substrate preincubated for 10 mins followed by substrate addition and measured after 10 mins by LC-MS analysis. Type of data set: cell-based.
Data set [12] addresses Monoglyceride lipase (Rattus norvegicus, UniProt Q8R431, C208A). Nature of the data set: Inhibition of recombinant rat MGL C208A mutant expressed in human HeLa cells using 2-oleoylglycerol as substrate preincubated for 10 mins followed by substrate addition and measured after 10 mins by LC-MS analysis. Type of data set: cell-based.
Data set [13] concerns the target Monoglyceride lipase (Rattus norvegicus, UniProt Q8R431, C201A/C208A). As to the kind of experiment: Inhibition of recombinant rat MGL C201A/C208A mutant expressed in human HeLa cells using 2-oleoylglycerol as substrate preincubated for 10 mins followed by substrate addition and measured after 10 mins by LC-MS analysis.

Chain of Monoglyceride lipase (Rattus norvegicus, UniProt Q8R431, C201A/C208A) (Q8R431 whole entry C201A/C208A): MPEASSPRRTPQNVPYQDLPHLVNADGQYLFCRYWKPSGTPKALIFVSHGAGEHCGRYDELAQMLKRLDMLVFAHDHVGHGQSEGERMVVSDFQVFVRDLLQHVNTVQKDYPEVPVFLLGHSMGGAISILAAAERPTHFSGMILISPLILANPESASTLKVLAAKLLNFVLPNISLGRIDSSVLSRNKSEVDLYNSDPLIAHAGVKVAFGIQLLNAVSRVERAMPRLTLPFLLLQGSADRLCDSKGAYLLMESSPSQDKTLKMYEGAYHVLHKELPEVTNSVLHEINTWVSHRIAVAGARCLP
Chain of Monoglyceride lipase (Rattus norvegicus, UniProt Q8R431, C201A) (Q8R431 whole entry C201A): as the sequence (Q8R431 whole entry C201A/C208A) above, with A208C counted along it
Chain of Monoglyceride lipase (Rattus norvegicus, UniProt Q8R431, C208A) (Q8R431 whole entry C208A): as the sequence (Q8R431 whole entry C201A/C208A) above, with A201C counted along it

On to `O=C(Oc1ccc([N+](=O)[O-])cc1)N1CCC(C(O)(c2ccc3c(c2)OCO3)c2ccc3c(c2)OCO3)CC1`, for which the outcome with N2a [1] was Active. In the data set on N2a [2], the outcome was inactive.

Broadly, the IC50 is the concentration needed to halve the response being measured. `O=c1[nH]sc2ccccc12`: the IC50 on Monoglyceride lipase [3] is 306 nM.

Consider `Cn1sc2ccccc2c1=O`, for which the IC50 on Monoglyceride lipase [3] amounted to 59.5 nM.

Consider `O=c1c2ccccc2sn1C1CCCCC1`, for which the IC50 on Monoglyceride lipase [3] was 55.5 nM.

Take `O=c1c2ccccc2sn1NCc1ccc(-c2ccccc2)cc1`: the half-maximal inhibitory concentration (IC50) on Monoglyceride lipase [3] stood at 322 nM.

Regarding `O=c1c2ccccc2sn1CCCCCCN1CCCCC1`, on Monoglyceride lipase [3], the IC50 worked out at 195 nM.

As for `COC(=O)c1ccc(CNn2sc3ccccc3c2=O)cc1`, the IC50 on Monoglyceride lipase [3] was 93.9 nM.

Regarding `COc1ccc2sn(CCc3ccccc3)c(=O)c2c1`, the half-maximal inhibitory concentration (IC50) at Monoglyceride lipase [3] worked out at 568 nM.

In the case of `O=c1c2ccccc2sn1CCc1cccc2ccccc12`, the IC50 on Monoglyceride lipase [3] was found to be 21.8 nM.

For the compound `CN(Cc1ccccc1)n1sc2ccccc2c1=O`, the IC50 at Monoglyceride lipase [3] was determined as 189 nM.

As a reminder, the Tmax is the time at which the peak concentration occurs. Regarding `O=c1c2ccccc2sn1CCc1ccccc1`, the Drug metabolism entry in data set [4] was “Metabolite detected”. For the same compound, the Activity in [5] is 73.4 µM; in [6], 61.8%; in [7] it was “Bld”. Also, the outcome in the data set on N2a [1] was Active. Also, the result in the data set with N2a [2] was inactive. Besides, the Tmax in data set [8] and in data set [9] was 15 min throughout. Besides, in [10], the BPR is 4.5%. Further, the inhibition entry in the data set with Mus musculus is “Active”.

Turning to `Cc1cccc2c(=O)n(CCc3ccccc3)sc12`, the IC50 on Monoglyceride lipase [3] was determined as 13100 nM.

For `O=c1c2ccc([N+](=O)[O-])cc2sn1CCc1ccccc1`, the IC50 on Monoglyceride lipase [3] stood at 238 nM.

In the case of `O=c1c2ccccc2sn1NCc1ccccc1`, the IC50 at Monoglyceride lipase [3] is 19.5 nM; on Monoglyceride lipase [11] it was 54.4 nM; on Monoglyceride lipase [12], 44.9 nM; on Monoglyceride lipase [13], 782 nM.

As for `O=c1c2cc(O)ccc2sn1CCc1ccccc1`, the IC50 on Monoglyceride lipase [3] is 135 nM.

As to `O=c1c2ccc(O)cc2sn1CCc1ccccc1`, at Monoglyceride lipase [3], the IC50 stood at 2550 nM.

With `O=c1c2ccccc2sn1CCc1ccc2ccccc2c1`, the IC50 on Monoglyceride lipase [3] was 54.2 nM.

As for `O=c1c2cc([N+](=O)[O-])ccc2sn1CCc1ccccc1`, the 50% inhibitory concentration (IC50) on Monoglyceride lipase [3] was determined as 163 nM.

In the case of `O=c1ccsn1CCc1ccccc1`, at Monoglyceride lipase [3], the IC50 came out at 759 nM.

In the case of `O=c1c2ccccc2sn1NCCCCCNn1sc2ccccc2c1=O`, the IC50 worked out at 11.5 nM on Monoglyceride lipase [3], 230 nM on Monoglyceride lipase [11], 220 nM on Monoglyceride lipase [12] and 1460 nM on Monoglyceride lipase [13].

Regarding `O=c1c2ccccc2sn1NCCCCCCNn1sc2ccccc2c1=O`, the IC50 on Monoglyceride lipase [3] was 16.8 nM; at Monoglyceride lipase [11], 114 nM; at Monoglyceride lipase [12], 82.7 nM; at Monoglyceride lipase [13], 2080 nM.

Consider `COc1ccc2c(=O)n(CCc3ccccc3)sc2c1`, for which the IC50 at Monoglyceride lipase [3] turned out to be 512 nM.

On to `O=C(O)c1ccc(CNn2sc3ccccc3c2=O)cc1`, for which the concentration for half-maximal inhibition (IC50) on Monoglyceride lipase [3] amounted to 278 nM.
